# Calls of active or inactive are those of the source. The calls are words filed in the database; no cut-off is given here.
# How the values were obtained:
# Primary neuron [1] = assay: Neuroprotective activity against oxygen-glucose deprivation-induced cell death in Sprague-Dawley rat primary neuronal cells assessed as cell viability at 1 to 100 uM treated at onset of recovery period and measured at 24 hrs of recovery by MTT assay relative to control; format: functional, cell-based
# Outline: (§1)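 Rat cortical neurons from E16–17 Sprague-Dawley embryos, used at 6–7 days in serum-free medium. OGD: glucose-free medium bubbled with 95% N2/5% CO2, <0.1% O2, 6.5% CO2, 37 °C, 4 h. Compound added at start of 24 h normoxic recovery. Viability by MTT (0.2 mg/mL, 1.5 h), lysis with HCl/SDS, read at 595/690 nm, relative to 100% control. Four to eight culture batches, each in quadruplicate.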
# Primary neuron [2] = assay: Neuroprotective activity against oxygen-glucose deprivation-induced cell death in Sprague-Dawley rat primary neuronal cells assessed as cell viability at 1 to 250 uM treated at onset of recovery period and measured at 24 hrs of recovery by MTT assay relative to control; format: functional, cell-based; outline: as §1
# [3] = Antioxidant activity assessed as DPPH free radical scavenging activity at 0.1 mM measured after 20 to 60 mins; format: functional
# Outline: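 DPPH 0.1 mM in absolute ethanol with compound at 0.1 mM final (from DMSO). Absorbance at 517 nm recorded after 20 and 60 min at rt. NDGA as standard.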
# [4] = Antioxidant activity assessed as hydroxyl radical scavenging activity at 0.1 mM measured after 30 mins; format: functional
# Outline: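 Hydroxyl radicals from Fe3+/ascorbic acid: EDTA 0.1 mM, Fe3+ 167 μM, DMSO 33 mM, compound 0.1 mM and ascorbic acid 10 mM in 50 mM phosphate buffer pH 7.4. Incubated 37 °C for 30 min, stopped with 17% w/v TCA. Read-out is inhibition of formaldehyde formation, given as % scavenging. Trolox as reference.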
# [5] = Antioxidant activity assessed as inhibition of linoleic acid peroxidation activity at 10 uL; format: functional; parameters: scale not given: the % may be the effect or the level left
# Outline: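 AAPH-initiated peroxidation of sodium linoleate dispersion (16 mM, 10 μL) in 0.05 M phosphate buffer pH 7.4 at 37 °C under air. Initiator was 50 μL of 40 mM AAPH, with 10 μL compound added. Conjugated diene hydroperoxide followed at 234 nm. Trolox as reference.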
# [6] = Antioxidant activity assessed as ABTS radical cation scavenging activity by measuring trolox equivalents at 10 uL after 1 min; format: functional
# Outline: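 ABTS radical cation made from 2 mM aqueous ABTS plus 0.17 mM potassium persulfate in 20 mM phosphate buffer pH 7.4, kept 12–16 h dark at rt. Diluted with ethanol to A734 0.70, then mixed with 10 μL compound from 10 mM stock. Absorbance read at rt 1 min after mixing. Trolox as standard.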
# Lipoxygenase = Lipoxygenase (Glycine max, UniProt Q39829); assay: Inhibition of soybean lipoxygenase using sodium linoleate as substrate by UV-based analysis
# Outline: (§2)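 Soybean lipoxygenase (enzyme 1/9 ×10⁻⁴ w/v in saline) incubated at rt with 0.1 mM sodium linoleate and compound in DMSO, at several concentrations from 1 to 100 µM diluted from 10 mM stock. Conversion to 13-hydroperoxylinoleic acid recorded at 234 nm; IC50 derived. NDGA as reference inhibitor.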
# [7] = Antiinflammatory activity assessed as NO release at 100 uM after 60 mins in presence of L-cysteine by Griess reagent-based relative to control; format: functional
# Outline: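 NO-release test: compound at 100 μM final (from DMSO) in 50 mM phosphate buffer pH 7.4 containing 1 mM L-cysteine, 60 min at 37 °C. Reaction mixture then treated with Griess reagent, left 10 min at rt, absorbance read at 540 nm. Sodium nitroprusside as standard. Mean of three to four determinations.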
# [8] = Antioxidant activity assessed as superoxide anion scavenging activity at 0.1 mM pH 7.4 after 10 mins by NBT assay; format: functional
# Outline: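 Superoxide generated by xanthine/xanthine oxidase (0.07 U/mL) in 0.1 M phosphate buffer pH 7.4 containing NBT and compound at 0.1 mM final. After 10 min at rt, absorbance read at 560 nm. Caffeic acid as standard.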
# Primary neuron [9] = assay: Neuroprotective activity against oxygen-glucose deprivation-induced cell death in Sprague-Dawley rat primary neuronal cells assessed as cell viability at 1 to 10 uM treated at onset of recovery period and measured at 24 hrs of recovery by MTT assay relative to control; format: functional, cell-based; outline: as §1
# [10] = target: Lipoxygenase (Glycine max) (UniProt Q39829); assay: Inhibition of soybean lipoxygenase at 1 to 100 uM using sodium linoleate as substrate by UV-based analysis relative to control; outline: as §2
# [11] = Neuroprotective activity against oxygen-glucose deprivation-induced cell death in Sprague-Dawley rat primary neuronal cells assessed as cell viability at 250 uM treated at onset of recovery period and measured at 24 hrs of recovery by MTT assay relative to control; format: functional; details: Primary neuron, read-out: Activity; outline: as §1
# Mus musculus [12] = assay: Neuroprotective activity in C57BL/6 mouse model of ischemia-induced cerebral ischemia model assessed reduction in neurodeficit score at 40 mg/kg, ip administered at onset of reperfusion period and measured at 5 days reperfusion post ischemia; format: functional, organism-based
# Mus musculus [13] = assay: Neuroprotective activity in C57BL/6 mouse model of transient middle cerebral artery occlusion-induced ttransient focal cerebral ischemia assessed decrease in motor deficit by measuring improvement in grip strength at 40 mg/kg, ip measured after 48 hrs post dose by grip strength Test; format: functional; parameters: scale not given: the % may be the effect or the level left
# Mus musculus [14] = assay: Neuroprotective activity in C57BL/6 mouse model of transient middle cerebral artery occlusion-induced ttransient focal cerebral ischemia assessed decrease in size of ischemic lesion at 40 mg/kg, ip measured after 48 hrs post dose relative to control; format: functional, organism-based
# Mus musculus [15] = assay: (§3) Neuroprotective activity in C57BL/6 mouse model of ischemia-induced cerebral ischemia model assessed reduction in neuronal cell death in hippocampal CA1 region at 40 mg/kg, ip administered at onset of reperfusion period and measured at 5 days reperfusion post ischemia by Fluoro-Jade-staining assay based relative to control; format: functional, organism-based
# Mus musculus [16] = assay: as §3, with “cortical” for “hippocampal CA1”; format: functional, organism-based
# Mus musculus [17] = assay: Neuroprotective activity in C57BL/6 mouse model of ischemia-induced cerebral ischemia model assessed as reduction in apoptosis in hippocampal CA1 region at 40 mg/kg, ip administered at onset of reperfusion period and measured at 5 days reperfusion post ischemia by TUNNEL assay relative to control; format: functional, organism-based
# Mus musculus [18] = assay: Neuroprotective activity in C57BL/6 mouse model of ischemia-induced cerebral ischemia model assessed as reduction in apoptosis in cortical region at 40 mg/kg, ip administered at onset of reperfusion period and measured at 5 days reperfusion post ischemia by TUNNEL assay relative to control; format: functional, organism-based
# [19] = Neuroprotective activity against oxygen-glucose deprivation-induced cell death in Sprague-Dawley rat primary neuronal cells assessed as cell viability at 100 uM treated at onset of recovery period and measured at 24 hrs of recovery by MTT assay relative to control; format: functional; details: Primary neuron, read-out: Activity; outline: as §1
# Primary neuron [20] = assay: Neuroprotective activity against oxygen-glucose deprivation-induced cell death in Sprague-Dawley rat primary neuronal cells assessed as cell viability at 0.5 to 250 uM treated at onset of recovery period and measured at 24 hrs of recovery by MTT assay relative to control; format: functional, cell-based; outline: as §1
# [21] = Neuroprotective activity against oxygen-glucose deprivation-induced cell death in Sprague-Dawley rat primary neuronal cells assessed as cell viability at 10 uM treated at onset of recovery period and measured at 24 hrs of recovery by MTT assay relative to control; format: functional; details: Primary neuron, read-out: Activity; outline: as §1
# [22] = Neuroprotective activity against oxygen-glucose deprivation-induced cell death in Sprague-Dawley rat primary neuronal cells assessed as cell viability at 50 uM treated at onset of recovery period and measured at 24 hrs of recovery by MTT assay relative to control; format: functional; details: Primary neuron, read-out: Activity; outline: as §1
# Primary neuron [23] = assay: Neuroprotective activity against oxygen-glucose deprivation-induced cell death in Sprague-Dawley rat primary neuronal cells assessed as cell viability at 0.3 to 100 uM treated at onset of recovery period and measured at 24 hrs of recovery by MTT assay relative to control; format: functional, cell-based; outline: as §1
# Rattus norvegicus = assay: Antiinflammatory activity in Fisher 344 rat model of carrageenan-induced edema assessed as inhibition of carrageenan-induced paw edema at 0.01 mmol/kg, ip dosed simultaneously with carrageenan injection relative to control; format: functional; details: Fisher 344, ip
# Outline: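 Fisher 344 rats (150–200 g), both sexes. Edema was induced by intradermal injection of 0.1 mL 2% carrageenan in water into the right hind paw. Compound was suspended in water with a few drops of Tween 80. Rats were euthanized 3.5 h later. The injected-minus-uninjected paw weight difference was compared with water or Tween-water controls as % inhibition. Mean of two experiments, n = 6 each.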
# Primary neuron [24] = assay: Neuroprotective activity against oxygen-glucose deprivation-induced cell death in Sprague-Dawley rat primary neuronal cells assessed as cell viability at 0.5 to 10 uM treated at onset of recovery period and measured at 24 hrs of recovery by MTT assay relative to control; format: functional, cell-based; outline: as §1
smiles,measurement,setting,value
COc1nc2ccccc2cc1/C=[N+](\[O-])Cc1ccccc1,Activity,Primary neuron [1],inactive
COc1ccc(OC)c2nc(Cl)c(/C=[N+](\[O-])Cc3ccccc3)cc12,Activity,Primary neuron [1],inactive
Cc1ccc2nc(N(C)C)c(/C=[N+](\[O-])Cc3ccccc3)cc2c1,Activity,Primary neuron [2],Active
COc1ccc2cc(/C=[N+](\[O-])Cc3ccccc3)c(Cl)nc2c1,Activity,Primary neuron [1],inactive
CC(C)(C)/[N+]([O-])=C/c1cc2ccccc2nc1Cl,Activity,[3],7%
same,Activity,[4],97%
same,Activity,[5],inactive
same,Activity,[6],inactive
same,IC50,Lipoxygenase,32.5 µM
same,Activity,[7],7.5%
same,Activity,[8],16%
same,Activity,Primary neuron [1],inactive
Cc1ccc2nc(O)c(/C=[N+](\[O-])C(C)(C)C)cc2c1,Activity,Primary neuron [2],Active
CC(C)(C)/[N+]([O-])=C/c1cc2ccccc2n2nnnc12,Activity,Primary neuron [1],inactive
CNc1nc2ccc(C)cc2cc1/C=[N+](\[O-])Cc1ccccc1,Activity,Primary neuron [9],inactive
[O-]/[N+](=C\c1cc2cc(Cl)ccc2nc1Cl)Cc1ccccc1,Activity,Primary neuron [2],inactive
Cc1ccc2nc(O)c(/C=[N+](\[O-])Cc3ccccc3)cc2c1,Activity,Primary neuron [2],Active
COc1ccc2nc(Cl)c(C=O)cc2c1,Activity,Primary neuron [1],inactive
COc1ccc2nc(Cl)c(/C=[N+](/C)[O-])cc2c1,Activity,[3],inactive
same,Activity,[4],100%
same,Activity,[5],100%
same,Activity,[6],inactive
same,inhibition,[10],26%
same,Activity,[7],11%
same,Activity,[8],29%
same,Activity,Primary neuron [2],inactive
Cc1c(C)c2c(c(C)c1O)CCC(C)(C(=O)O)O2 (stereo unspecified),Activity,[4],73%
same,Activity,[5],88%
same,Activity,[6],91%
CC(C)(C)/[N+]([O-])=C/c1ccc(S(=O)(=O)[O-])cc1S(=O)(=O)[O-].[Na+].[Na+],viability at 250 µM,[11],52.9%
same,Activity,[3],inactive
same,Activity,[4],94%
same,Activity,[5],inactive
same,Activity,[6],inactive
same,IC50,Lipoxygenase,57.5 µM
same,Activity,[7],1%
same,Activity,[8],inactive
same,Activity,Mus musculus [12],Active
same,Activity,Mus musculus [13],20.7%
same,Activity,Mus musculus [14],inactive
same,Activity,Mus musculus [15],inactive
same,Activity,Mus musculus [16],inactive
same,Activity,Mus musculus [17],inactive
same,Activity,Mus musculus [18],inactive
COc1nc2ccc(C)cc2cc1/C=[N+](\[O-])Cc1ccccc1,Activity,Primary neuron [1],inactive
Cc1ccc2nc(Cl)c(/C=N/N)cc2c1,Activity,Primary neuron [2],inactive
Cc1ccc2nc(Cl)c(/C=[N+](\[O-])c3ccccc3)cc2c1,Activity,Primary neuron [2],inactive
CC(Cc1ccc(O)c(O)c1)C(C)Cc1ccc(O)c(O)c1 (stereo unspecified) [NORDIHYDROGUAIARETIC ACID],Activity,[3],93%
CC(C)(C)/[N+]([O-])=C/c1cc2ccccc2nc1O,viability at 250 µM,[11],55%
same,viability at 100 µM,[19],48.8%
same,Activity,[3],inactive
same,Activity,[4],99%
same,Activity,[5],100%
same,Activity,[6],6%
same,IC50,Lipoxygenase,36.5 µM
same,Activity,[8],23%
Cc1ccc2nc(Cl)c(/C=N/O)cc2c1,Activity,Primary neuron [20],inactive
O=C(O)/C=C/c1ccc(O)c(O)c1,Activity,[8],15%
Cc1ccc2nc(Cl)c(/C=N/Cc3ccccc3)cc2c1,Activity,Primary neuron [20],inactive
Cc1ccc2nc(Cl)c(/C=N/NCc3ccccc3)cc2c1,Activity,Primary neuron [2],inactive
Cc1ccc2nc(Cl)c(/C=[N+](\[O-])Cc3ccccc3)cc2c1,viability at 10 µM,[21],55.4%
same,viability at 50 µM,[22],56.8%
COc1ccc2nc(Cl)c(/C=[N+](\[O-])Cc3ccccc3)cc2c1,Activity,[3],3%
same,Activity,[4],65%
same,Activity,[5],100%
same,Activity,[6],inactive
same,IC50,Lipoxygenase,100 µM
same,Activity,[7],12.5%
same,Activity,[8],18%
same,Activity,Primary neuron [23],inactive
Cc1ccc2ncc(/C=[N+](\[O-])Cc3ccccc3)cc2c1,Activity,Primary neuron [2],Active
COc1ccc2c(c1)c(CC(=O)O)c(C)n2C(=O)c1ccc(Cl)cc1 [INDOMETHACIN],inhibition in vivo at 10 µmol/kg,Rattus norvegicus,47%
Cc1ccc2nc(Cl)c(/C=N/OCc3ccccc3)cc2c1,Activity,Primary neuron [24],inactive
[O-]/[N+](=C\c1cc2cc(O)ccc2nc1Cl)Cc1ccccc1,Activity,Primary neuron [2],inactive
[O-]/[N+](=C\c1cc2ccccc2nc1Cl)Cc1ccccc1,Activity,Primary neuron [1],inactive
Cc1ccc2nc(Cl)c(/C=N/C(C)(C)C)cc2c1,Activity,Primary neuron [2],inactive
